Source: ChEMBL document CHEMBL5104108, “Concise synthesis and biological activity evaluation of novel pyrazinyl-aryl urea derivatives against several cancer cell lines, which can especially induce T24 apoptotic and necroptotic cell death” (RSC Med Chem, 2022)
Activity calls are given as the source filed them. No cut-off for these calls is given here.

Legend:
[1] = Antiproliferative activity against human HCV-29 cells measured after 48 hrs by MTT assay; type: functional, cell-based; conditions: HCV-29, 48 h
Summary of the method: (§1)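 Cells seeded 5 × 10^3 per well, grown overnight at 37 °C, then exposed to compound at final 1–40 μM (1, 2.5, 5, 7.5, 10, 12.5, 15, 20, 30, 40 μM) for the stated period. MTT added, 4 h at 37 °C, formazan dissolved in DMSO, absorbance read. IC50 = concentration killing 50% of cells relative to untreated control; mean ± S.D. of four independent experiments.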

[2] = Selectivity index, ratio IC50 for antiproliferative activity against human HCV-29 cells over IC50 for antiproliferative activity against human T24 cells; type: toxicity, cell-based; conditions: HCV-29 cells versus T24 cells
Summary of the method: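 MTT assay, 48 h exposure at final 1–40 μM in T24 and normal bladder epithelial HCV29 cells (5 × 10^3/well, seeded overnight, 37 °C). MTT added for 4 h and formazan dissolved in DMSO. IC50 taken relative to untreated control, four parallel samples. SI = IC50(HCV29)/IC50(T24).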

T-24 [3] = test: Antiproliferative activity against human T24 cells measured after 24 hrs by MTT assay; type: functional, cell-based; conditions: T-24, 24 h; summary of the method: as §1
T-24 [4] = test: Induction of apoptosis in human T24 cells assessed as apoptotic cells at 5 uM measured after 10 hrs by Annexin-V/FITC and propidium iodide staining based flow cytometry analysis; type: functional
Summary of the method: (§2)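 T24 cells in 60 mm dishes treated 10 h at 37 °C, collected, PBS-washed, resuspended in binding buffer, stained with Annexin V-FITC and PI for 15 min at room temperature in the dark. At least 1 × 10^4 events per sample by flow cytometry; apoptotic cells = early (Annexin+/PI−) plus late (Annexin+/PI+). Triplicate experiments.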

T-24 [5] = test: Induction of apoptosis in human T24 cells assessed as apoptotic cells at 7.5 uM measured after 10 hrs by Annexin-V/FITC and propidium iodide staining based flow cytometry analysis; type: functional; summary of the method: as §2
T-24 [6] = test: Induction of apoptosis in human T24 cells assessed as increase in Bax expression at 5 to 7.5 uM measured by Western blot analysis; type: functional, cell-based; conditions: dose 5-7.5 µM
Summary of the method: (§3)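 Apoptosis-related proteins measured by Western blot in T24 lysates: 40 μg protein per lane by SDS-PAGE, PVDF transfer, primary and peroxidase-linked secondary antibodies, ECL detection, densitometry of gray values with β-actin as loading control.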

T-24 [7] = test: Induction of apoptosis in human T24 cells assessed as increase in Cytochrome c expression at 5 to 7.5 uM measured by Western blot analysis; type: functional, cell-based; conditions: dose 5-7.5 µM; summary of the method: as §3
T-24 [8] = test: Induction of apoptosis in human T24 cells assessed as decrease in Bcl-2 expression at 5 to 7.5 uM measured by Western blot analysis; type: functional, cell-based; conditions: dose 5-7.5 µM; summary of the method: as §3
T-24 [9] = test: Induction of apoptosis in human T24 cells assessed as increase in cleaved caspase-3 expression at 0 to 5 uM measured by Western blot analysis; type: functional, cell-based; conditions: dose 0-5 µM; summary of the method: as §3
T-24 [10] = test: Up-regulation of RIPK2 expression in human T24 cells at 7.5 to 10 uM measured after 16 hrs by Western blot analysis; type: functional, cell-based; conditions: dose 7.5-10 µM
T-24 [11] = test: Up-regulation of p-RIPK3 expression in human T24 cells at 7.5 to 10 uM measured after 16 hrs by Western blot analysis; type: functional, cell-based; conditions: dose 7.5-10 µM
T-24 [12] = test: Up-regulation of p-MLKL expression in human T24 cells at 7.5 to 10 uM measured after 16 hrs by Western blot analysis; type: functional, cell-based; conditions: dose 7.5-10 µM
T-24 [13] = test: Down-regulation of p-RIPK1 expression in human T24 cells at 7.5 to 10 uM measured in presence of 60 uM Nec-1 after 16 hrs by Western blot analysis; type: functional, cell-based; conditions: dose 7.5-10 µM
Summary of the method: (§4)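 T24 cells co-incubated 16 h with or without Nec-1 (60 μM). Lysates quantified by BCA, 40 μg protein resolved by SDS-PAGE, transferred to PVDF, probed with primary and peroxidase-conjugated secondary antibodies, detected by ECL. Band gray values normalized to β-actin loading control.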

T-24 [14] = test: Down-regulation of p-MLKL expression in human T24 cells at 7.5 to 10 uM measured in presence of 60 uM Nec-1 after 16 hrs by Western blot analysis; type: functional, cell-based; conditions: dose 7.5-10 µM; summary of the method: as §4
T-24 [15] = test: Up-regulation of RIPK1 expression in human T24 cells at 2.5 to 7.5 uM measured by ELISA assay; type: functional, cell-based; conditions: dose 2.5-7.5 µM
Summary of the method: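 T24 cells pretreated, collected, diluted in PBS, counted and stored overnight at −20 °C. After membrane disruption, lysates centrifuged at 5000 × g for 5 min (4 °C). RIPK1, RIPK3 and MLKL levels then measured with ELISA kits.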

T-24 [16] = test: Up-regulation of MLKL mRNA expression in human T24 cells at 7.5 to 12.5 uM measured by RT-PCR analysis; type: functional, cell-based; conditions: dose 7.5-12.5 µM
Summary of the method: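 Total T24 RNA extracted with TRIzol. RT-PCR normalized to GAPDH, relative expression by 2−ΔΔCt versus control. Incubation 16 h for RIPK1/RIPK3/MLKL. At least three independent experiments, each in triplicate.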

T-24 [17] = test: Down-regulation of VEGFR-2 mRNA expression in human T24 cells at 5 to 10 uM measured by RT-PCR analysis; type: functional, cell-based; conditions: dose 5-10 µM
T-24 [18] = test: Induction of intracellular reactive oxygen species production in human T24 cells assessed as ROS level at 7.5 uM measured after 16 hrs by flow cytometry analysis; type: functional, cell-based
Summary of the method: (§5)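 After 16 h treatment, floating and adherent T24 cells pooled and loaded with DCFH-DA (final 10 μM) for 30 min at 37 °C in the dark, washed, resuspended in PBS and analyzed by flow cytometry; fluorescence also quantified by luminescence spectrometry. ROS expressed relative to control; mean ± S.D. of three independent experiments.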

T-24 [19] = test: Induction of intracellular reactive oxygen species production in human T24 cells assessed as ROS level at 10 uM measured after 16 hrs by flow cytometry analysis; type: functional, cell-based; summary of the method: as §5
T-24 [20] = test: Induction of intracellular reactive oxygen species production in human T24 cells at 5 to 10 uM measured in presence of 30 uM z-VAD after 16 hrs by flow cytometry analysis; type: functional, cell-based; conditions: dose 5-10 µM
Summary of the method: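 After 5-23 treatment (16 h), floating and adherent T24 cells pooled and loaded with DCFH-DA (final 10 μM) for 30 min at 37 °C in the dark. Cells washed, resuspended in PBS and read by flow cytometry; quantified by luminescence spectrometry as % of control. Runs with zVAD (30 μM) or Nec-1 (60 μM). Three parallel samples.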

T-24 [21] = test: Induction of mitochondrial dysfunction in human T24 cells assessed as decrease in mitochondrial membrane potential at 5 to 10 uM measured by JC-1 staining based assay; type: functional, cell-based; conditions: dose 5-10 µM
Summary of the method: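 Floating and adherent T24 cells pooled after pretreatment. Washed in cold PBS and stained in the dark with JC-1 (10 μg mL−1). Red and green fluorescence imaged by laser scanning confocal microscopy, five random fields per sample.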

[22] = Cmax in Sprague-Dawley rat at 12 mg/kg, IG measured HPLC analysis; type: ADME, organism-based; parameters: dose 12 mg/kg, route ig; conditions: in vivo, po
[23] = AUC (0 to 48 hrs) in Sprague-Dawley rat at 6 mg/kg, IG measured HPLC analysis; type: ADME, organism-based; parameters: time < 48 hr, dose 6 mg/kg, route ig; conditions: in vivo, po
[24] = AUMC in Sprague-Dawley rat at 6 mg/kg, IG measured HPLC analysis; type: ADME, organism-based; conditions: in vivo, po

## O=C(Nc1ccc(C(F)(F)F)cc1)Nc1cccc(CNc2nccnc2Cl)c1
[1]
  IC50: 30 µM
[2]
  SI: 6.56
T-24 [3]
  IC50: 9.18 µM
T-24 [4]
  Activity: 14.83%
T-24 [5]
  Activity: 21.41%
T-24 [6]
  Activity: Active
T-24 [7]
  Activity: Active
T-24 [8]
  Activity: Active
T-24 [9]
  Activity: Active
T-24 [10]
  Activity: Active
T-24 [11]
  Activity: Active
T-24 [12]
  Activity: Active
T-24 [13]
  Activity: Active
T-24 [14]
  Activity: Active
T-24 [15]
  Activity: Active
T-24 [16]
  Activity: Active
T-24 [17]
  Activity: Active
T-24 [18]
  Activity: Active
T-24 [19]
  Activity: Active
T-24 [20]
  Activity: Active
T-24 [21]
  Activity: Active
[22]
  Cmax: 3360 ng/mL
[23]
  AUC(0-t) at 48 h: 30800 ng·h/mL
[24]
  AUMC: 606261 hr2.ng/ml
